Assay results as given in ChEMBL document CHEMBL1146219, “Synthesis and evaluation of novel radioiodinated benzamides for malignant melanoma” (J Med Chem, 2007).

Tests used:
Conditions in all cases: in vivo
Liver [1] = test: Biodistribution in liver of B16F0 tumor bearing C57BL/6J mouse at 0.37-0.74 MBq, iv after 24 hrs in presence of haloperidol; assay type: ADME, organism-based
How it was run: (§1)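 Haloperidol blocking in B16F0-bearing C57BL/6J mice: 1 mg/kg haloperidol was given iv 5 min before the iv [¹²³I]benzamide (0.37-0.74 MBq). Groups of n = 5 were killed at 1 or 24 h. Tissues were weighed and γ-counted as in the biodistribution study and compared with untreated controls by one-way ANOVA, with p < 0.01 taken as significant.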

[2] = Biodistribution in melanoma of B16F0 tumor bearing C57BL/6J mouse at 0.37-0.74 MBq, iv after 6 hrs; assay type: ADME, organism-based, B16-F0
How it was run: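 Female C57BL/6J mice (15-18 g) carrying s.c. B16F0 flank tumors (0.1 mL of 3 × 10⁶ viable cells per mL in Ca²⁺/Mg²⁺-free PBS, inoculated at 6-7 weeks, used 10 days later). [¹²³I]tracer 0.37-0.74 MBq in saline, 100 µL, tail-vein i.v. Groups of n = 5 killed at 1-72 h. Organs weighed and γ-counted, carcass activity also counted, values as %ID/g.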

Liver [3] = test: Biodistribution in liver of B16F0 tumor bearing C57BL/6J mouse at 0.37-0.74 MBq, iv after 1 hr in presence of haloperidol; assay type: ADME, organism-based; how it was run: as §1
Kidney [4] = test: Biodistribution in kidney of B16F0 tumor bearing C57BL/6J mouse at 0.37-0.74 MBq, iv after 6 hrs; assay type: ADME, organism-based
How it was run: (§2)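 Female C57BL/6J mice (15-18 g) were given B16F0 cells subcutaneously in the left flank (0.1 mL of 3 × 10⁶ viable cells/mL in Ca²⁺/Mg²⁺-free PBS) at 6-7 weeks and used after ten days. [¹²³I]benzamide (0.37-0.74 MBq, 100 µL, saline) was injected via the tail vein. Groups of n = 5 were killed by CO₂ and cervical dislocation. Organs were weighed and γ-counted, and the carcass was counted too.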

Blood [5] = test: Biodistribution in blood of B16F0 tumor bearing C57BL/6J mouse at 0.37-0.74 MBq, iv after 1 hr; assay type: ADME, organism-based; how it was run: as §2
Blood [6] = test: Biodistribution in blood of B16F0 tumor bearing C57BL/6J mouse at 0.37-0.74 MBq, iv after 24 hrs; assay type: ADME, organism-based; how it was run: as §2
Lung [7] = test: Biodistribution in lung of B16F0 tumor bearing C57BL/6J mouse at 0.37-0.74 MBq, iv after 24 hrs; assay type: ADME, organism-based; how it was run: as §2
Blood [8] = test: Biodistribution in blood of B16F0 tumor bearing C57BL/6J mouse at 0.37-0.74 MBq, iv after 1 hr in presence of haloperidol; assay type: ADME, organism-based
Blood [9] = test: Biodistribution in blood of B16F0 tumor bearing C57BL/6J mouse at 0.37-0.74 MBq, iv after 24 hrs in presence of haloperidol; assay type: ADME, organism-based
Lung [10] = test: Biodistribution in lung of B16F0 tumor bearing C57BL/6J mouse at 0.37-0.74 MBq, iv after 6 hrs; assay type: ADME, organism-based; how it was run: as §2
Brain [11] = test: Biodistribution in brain of B16F0 tumor bearing C57BL/6J mouse at 0.37-0.74 MBq, iv after 1 hr in presence of haloperidol; assay type: ADME, organism-based
[12] = Biodistribution in eye of B16F0 tumor bearing C57BL/6J mouse at 0.37-0.74 MBq, iv after 1 hr in presence of haloperidol; assay type: ADME, organism-based; how it was run: as §1
Brain [13] = test: Biodistribution in brain of B16F0 tumor bearing C57BL/6J mouse at 0.37-0.74 MBq, iv after 24 hrs; assay type: ADME, organism-based; how it was run: as §2
Heart [14] = test: Biodistribution in heart of B16F0 tumor bearing C57BL/6J mouse at 0.37-0.74 MBq, iv after 24 hrs; assay type: ADME, organism-based; how it was run: as §2
Kidney [15] = test: Biodistribution in kidney of B16F0 tumor bearing C57BL/6J mouse at 0.37-0.74 MBq, iv after 1 hr in presence of haloperidol; assay type: ADME, organism-based; how it was run: as §1
Kidney [16] = test: Biodistribution in kidney of B16F0 tumor bearing C57BL/6J mouse at 0.37-0.74 MBq, iv after 24 hrs in presence of haloperidol; assay type: ADME, organism-based; how it was run: as §1
Brain [17] = test: Biodistribution in brain of B16F0 tumor bearing C57BL/6J mouse at 0.37-0.74 MBq, iv after 24 hrs in presence of haloperidol; assay type: ADME, organism-based
Kidney [18] = test: Biodistribution in kidney of B16F0 tumor bearing C57BL/6J mouse at 0.37-0.74 MBq, iv after 1 hr; assay type: ADME, organism-based; how it was run: as §2
[19] = Biodistribution in tumor of B16F0 tumor bearing C57BL/6J mouse at 0.37-0.74 MBq, iv after 1 hr in presence of haloperidol; assay type: ADME, organism-based, B16-F0
How it was run: (§3)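 B16F0 tumor-bearing C57BL/6J mice, groups of n = 5, given haloperidol 1 mg/kg i.v. 5 min before the i.v. [¹²³I]tracer (0.37-0.74 MBq). Killed at 1 or 24 h. Tissues γ-counted as for biodistribution and compared with untreated controls by one-way ANOVA, significance p < 0.01.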

Heart [20] = test: Biodistribution in heart of B16F0 tumor bearing C57BL/6J mouse at 0.37-0.74 MBq, iv after 1 hr; assay type: ADME, organism-based; how it was run: as §2
Liver [21] = test: Biodistribution in liver of B16F0 tumor bearing C57BL/6J mouse at 0.37-0.74 MBq, iv after 1 hr; assay type: ADME, organism-based; how it was run: as §2
Brain [22] = test: Biodistribution in brain of B16F0 tumor bearing C57BL/6J mouse at 0.37-0.74 MBq, iv after 6 hrs; assay type: ADME, organism-based; how it was run: as §2
[23] = Biodistribution in melanoma of B16F0 tumor bearing C57BL/6J mouse at 0.37-0.74 MBq, iv after 1 hr; assay type: ADME, organism-based, B16-F0; how it was run: as §2
[24] = Biodistribution in tumor of B16F0 tumor bearing C57BL/6J mouse at 0.37-0.74 MBq, iv after 24 hrs in presence of haloperidol; assay type: ADME, organism-based, B16-F0; how it was run: as §3
Lung [25] = test: Biodistribution in lung of B16F0 tumor bearing C57BL/6J mouse at 0.37-0.74 MBq, iv after 1 hr in presence of haloperidol; assay type: ADME, organism-based; how it was run: as §1
Liver [26] = test: Biodistribution in liver of B16F0 tumor bearing C57BL/6J mouse at 0.37-0.74 MBq, iv after 6 hrs; assay type: ADME, organism-based; how it was run: as §2
Lung [27] = test: Biodistribution in lung of B16F0 tumor bearing C57BL/6J mouse at 0.37-0.74 MBq, iv after 24 hrs in presence of haloperidol; assay type: ADME, organism-based; how it was run: as §1
Liver [28] = test: Biodistribution in liver of B16F0 tumor bearing C57BL/6J mouse at 0.37-0.74 MBq, iv after 24 hrs; assay type: ADME, organism-based; how it was run: as §2
[29] = Biodistribution in eye of B16F0 tumor bearing C57BL/6J mouse at 0.37-0.74 MBq, iv after 24 hrs in presence of haloperidol; assay type: ADME, organism-based; how it was run: as §1
Kidney [30] = test: Biodistribution in kidney of B16F0 tumor bearing C57BL/6J mouse at 0.37-0.74 MBq, iv after 24 hrs; assay type: ADME, organism-based; how it was run: as §2
Heart [31] = test: Biodistribution in heart of B16F0 tumor bearing C57BL/6J mouse at 0.37-0.74 MBq, iv after 6 hrs; assay type: ADME, organism-based; how it was run: as §2
Lung [32] = test: Biodistribution in lung of B16F0 tumor bearing C57BL/6J mouse at 0.37-0.74 MBq, iv after 1 hr; assay type: ADME, organism-based; how it was run: as §2
[33] = Biodistribution in melanoma of B16F0 tumor bearing C57BL/6J mouse at 0.37-0.74 MBq, iv after 24 hrs; assay type: ADME, organism-based, B16-F0; how it was run: as §2
Blood [34] = test: Biodistribution in blood of B16F0 tumor bearing C57BL/6J mouse at 0.37-0.74 MBq, iv after 6 hrs; assay type: ADME, organism-based; how it was run: as §2
Brain [35] = test: Biodistribution in brain of B16F0 tumor bearing C57BL/6J mouse at 0.37-0.74 MBq, iv after 1 hr; assay type: ADME, organism-based; how it was run: as §2

O=C(NC1CCN(CCF)CC1)c1ccc(I)cc1
Drug uptake (Liver [1]): 0.12 % ID/g
Drug uptake [2]: 12.5 % ID/g
Drug uptake (Liver [3]): 10.1 % ID/g
Drug uptake (Kidney [4]): 3.4 % ID/g
Drug uptake (Blood [5]): 1 % ID/g
Drug uptake (Blood [6]): 0.04 % ID/g
Drug uptake (Lung [7]): 0.33 % ID/g
Drug uptake (Blood [8]): 1.46 % ID/g
Drug uptake (Blood [9]): 0.03 % ID/g
Drug uptake (Lung [10]): 6.4 % ID/g
Drug uptake (Brain [11]): 1.61 % ID/g
Drug uptake [12]: 34.8 % ID/g
Drug uptake (Brain [13]): 0.09 % ID/g
Drug uptake (Heart [14]): 0.09 % ID/g
Drug uptake (Kidney [15]): 7.3 % ID/g
Drug uptake (Kidney [16]): 0.1 % ID/g
Drug uptake (Brain [17]): 0.06 % ID/g
Drug uptake (Kidney [18]): 8.7 % ID/g
Drug uptake [19]: 10.5 % ID/g
Drug uptake (Heart [20]): 3 % ID/g
Drug uptake (Liver [21]): 19.2 % ID/g
Drug uptake (Brain [22]): 0.48 % ID/g
Drug uptake [23]: 10.9 % ID/g
Drug uptake [24]: 3.3 % ID/g
Drug uptake (Lung [25]): 9.7 % ID/g
Drug uptake (Liver [26]): 3.8 % ID/g
Drug uptake (Lung [27]): 0.14 % ID/g
Drug uptake (Liver [28]): 0.29 % ID/g
Drug uptake [29]: 24.6 % ID/g
Drug uptake (Kidney [30]): 0.22 % ID/g
Drug uptake (Heart [31]): 0.93 % ID/g
Drug uptake (Lung [32]): 10.8 % ID/g
Drug uptake [33]: 5.5 % ID/g
Drug uptake (Blood [34]): 0.34 % ID/g
Drug uptake (Brain [35]): 3.1 % ID/g
